According to ChEMBL document CHEMBL4321868, “Scaffold Simplification Strategy Leads to a Novel Generation of Dual Human Immunodeficiency Virus and Enterovirus-A71 Entry Inhibitors” (J Med Chem, 2020):
Activity calls are given as the source filed them. The calls are words filed in the database; no cut-off is given here.

How the values were obtained:
[1] = target: Human immunodeficiency virus type 1 reverse transcriptase (Human immunodeficiency virus 1) (UniProt Q72547); conditions: 3B, MT4, 12 uM
[2] = tested on: Human immunodeficiency virus 1; experiment: Antiviral activity against HIV1 3B infected in human MT4 cells assessed as reduction in p24 production at 20 uM incubated for 1 hr prior to viral infection followed by compound washout and measured 8 hrs post-infection by ELISA; assay type: functional, organism-based
Enterovirus A71 [3] = experiment: Antiviral activity against Enterovirus A 71 BrCr harboring VP1 P246S mutant infected in human RD cells assessed as reduction in virus-induced cytopathic effect preincubated for 1 day followed by viral infection and measured after 3 days by MTS/PMS method; assay type: functional, organism-based, strain BRCR
Enterovirus A71 [4] = experiment: Antiviral activity against Enterovirus A71 genotype C2 H08300 461812 infected in human RD cells assessed as reduction in virus-induced cell death preincubated for 1 day followed by viral infection and measured after 3 days by microscopic analysis; assay type: functional; design: scale not given: the % may be the effect or the level left
Method in brief: (§1)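 RD cells were seeded in 96-well plates and infected the next day at low MOI, with serial compound dilutions added at the same time. Plates were incubated at 37 °C, 5% CO2 for 3 days, until untreated infected controls died. Cell death was quantified by MTS/PMS and EC50 calculated from dose-response curves. Values come from more than 2 dose-response curves across more than 1 experiment, with microscopic quality control.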

Enterovirus A71 [5] = experiment: Antiviral activity against Enterovirus A 71 BrCr infected in human RD cells assessed as reduction in virus-induced cell death preincubated for 1 day followed by viral infection and measured after 3 days by microscopic analysis; assay type: functional, strain BRCR; design: scale not given: the % may be the effect or the level left
Method in brief: as §1

Enterovirus A71 [6] = experiment: Antiviral activity against Enterovirus A71 genotype B2 11316 infected in human RD cells assessed as reduction in virus-induced cell death preincubated for 1 day followed by viral infection and measured after 3 days by microscopic analysis; assay type: functional; design: scale not given: the % may be the effect or the level left
Method in brief: as §1

Enterovirus A71 [7] = experiment: Antiviral activity against Enterovirus A71 genotype B5 TW/70902/08 infected in human RD cells assessed as reduction in virus-induced cell death preincubated for 1 day followed by viral infection and measured after 3 days by […]; assay type: functional; design: scale not given: the % may be the effect or the level left
Method in brief: as §1

RD [8] = experiment: Cytotoxicity against human RD cells assessed as adverse effect on cell; assay type: cell-based
Enterovirus A71 [9] = experiment: Antiviral activity against Enterovirus A 71 BrCr harboring VP1 S184T/P246S mutant infected in human RD cells assessed as reduction in virus-induced cytopathic effect preincubated for 1 day followed by viral infection and measured after 3 days by MTS/PMS method; assay type: functional, organism-based, strain BRCR
[10] = tested on: Human immunodeficiency virus 2; experiment: Antiviral activity against HIV-2 ROD infected in human MT4 cells assessed as reduction in virus-induced cytopathic effect preincubated for 30 mins followed by viral infection and measured after 5 days by MTS assay; conditions: Human immunodeficiency virus 2, ISOLATE ROD
Enterovirus A71 [11] = experiment: Antiviral activity against Enterovirus A 71 BrCr harboring VP1 S184T mutant infected in human RD cells assessed as reduction in virus-induced cytopathic effect preincubated for 1 day followed by viral infection and measured after 3 days by MTS/PMS method; assay type: functional, organism-based, strain BRCR
[12] = target: Envelope glycoprotein gp160 (Human immunodeficiency virus 1) (UniProt Q6QLK5); experiment: (§2) Inhibition of biotinylated-heparin binding to recombinant HIV1 3B gp120 by SPR analysis
Sequence of Envelope glycoprotein gp160 (Human immunodeficiency virus 1) (Q6QLK5 1-814): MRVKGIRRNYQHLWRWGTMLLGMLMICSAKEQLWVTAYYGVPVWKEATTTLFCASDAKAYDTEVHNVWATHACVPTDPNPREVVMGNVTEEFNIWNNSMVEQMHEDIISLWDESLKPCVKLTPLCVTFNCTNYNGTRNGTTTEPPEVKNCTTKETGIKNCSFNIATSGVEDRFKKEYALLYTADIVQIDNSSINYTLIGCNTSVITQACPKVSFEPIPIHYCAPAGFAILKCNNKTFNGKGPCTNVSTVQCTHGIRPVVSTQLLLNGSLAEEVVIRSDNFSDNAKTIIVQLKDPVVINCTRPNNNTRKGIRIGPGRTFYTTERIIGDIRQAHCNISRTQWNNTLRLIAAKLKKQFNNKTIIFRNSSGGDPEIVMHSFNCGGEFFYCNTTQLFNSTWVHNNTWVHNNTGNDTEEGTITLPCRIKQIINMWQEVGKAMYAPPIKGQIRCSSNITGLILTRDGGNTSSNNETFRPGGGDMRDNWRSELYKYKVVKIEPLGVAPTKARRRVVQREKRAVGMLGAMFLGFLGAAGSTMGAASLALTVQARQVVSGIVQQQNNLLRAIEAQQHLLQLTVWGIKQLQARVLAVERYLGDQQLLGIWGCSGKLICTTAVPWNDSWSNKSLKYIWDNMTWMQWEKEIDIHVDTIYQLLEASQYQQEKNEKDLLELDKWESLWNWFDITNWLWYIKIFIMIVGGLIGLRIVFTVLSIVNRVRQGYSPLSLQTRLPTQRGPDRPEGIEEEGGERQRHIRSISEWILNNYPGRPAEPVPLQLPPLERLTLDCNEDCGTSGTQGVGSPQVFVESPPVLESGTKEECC
Method in brief: (§3)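 SPR at 25 °C in PBS with 5% DMSO, 0.005% Tween20, pH 7.4. Minimally biotinylated heparin captured (880 RU) on streptavidin chip. Recombinant HIV-1 IIIB gp120 (10 nM) alone or premixed with a compound concentration range injected 2 min at 10 μl/min; regenerated with 1 M NaCl/10 mM NaOH. Double-referenced; RU converted to % inhibition vs gp120 alone; nonlinear fit, three experiments.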

[13] = target: Envelope glycoprotein gp160 (Human immunodeficiency virus 1, UniProt Q6QLK5); experiment: as §2
Sequence of Envelope glycoprotein gp160 (Q6QLK5 whole entry): as the sequence (Q6QLK5 1-814) above
Method in brief: as §3

Enterovirus A71 [14] = experiment: Antiviral activity against Enterovirus A71 genotype C4 TW/1956/05 infected in human RD cells assessed as reduction in virus-induced cell death preincubated for 1 day followed by viral infection and measured after 3 days by microscopic analysis; assay type: functional; design: scale not given: the % may be the effect or the level left
Method in brief: as §1

[15] = tested on: Human immunodeficiency virus 1; experiment: Antiviral activity against HIV1 3B infected in human MT4 cells assessed as reduction in p24 production at 20 uM administered at onset of infection measured 8 hrs post-infection by ELISA; assay type: functional, organism-based
[16] = target: Envelope glycoprotein gp160 (Human immunodeficiency virus 1) (UniProt Q6QLK5); experiment: Binding affinity to recombinant HIV1 3B gp120 by SPR analysis
HeLa = experiment: Binding affinity to capsid protein VP1 five fold axis in Enterovirus A71 genotype B2 11316 infected in human HeLa cells at 20 uM measured after 1 hr by cryo-electron microscopic analysis; assay type: cell-based
RD [17] = experiment: Cytotoxicity against human RD cells assessed as induction of cell morphological changes; assay type: cell-based
[18] = Cytotoxicity against human MT4 cells assessed as reduction in cell viability measured after 5 days by MTS/PES assay; assay type: cell-based
Method in brief: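 MT-4 cells (RPMI-1640, 10% FCS, 1% L-glutamine) pre-incubated 30 min at 37 °C with compound, then infected with HIV-1 NL4.3 or HIV-2 ROD according to stock TCID50. After 5 days, CPE scored microscopically and viability read by MTS/PES at A490 to derive EC50; cytotoxicity measured by MTS/PES at 5 days in the same cells. SI = CC50/EC50. Mean ± S.D. of at least 3 experiments.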

Enterovirus A71 [19] = experiment: Antiviral activity against Enterovirus A 71 BrCr infected in human RD cells assessed as reduction in virus-induced cytopathic effect preincubated for 1 day followed by viral infection and measured after 3 days by MTS/PMS method; assay type: functional, organism-based; conditions: strain BRCR
Method in brief: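 RD cells seeded in 96-well plates; next day serial compound dilutions plus virus at low MOI added. Incubation at 37 °C, 5% CO₂ until full CPE in untreated infected controls (3 days). Viability read by MTS/PMS; EC50 as 50% inhibition of virus-induced death from dose-response curves. CC50 from uninfected treated cells in the same setup; SI = CC50/EC50.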

Cc1cn([C@H]2C[C@H](N=[N+]=[N-])[C@@H](CO)O2)c(=O)[nH]c1=O
inhibition [1]: Active

O=C(CCOCC(COCCC(=O)NC(Cc1c(-c2cc(C(=O)O)cc(C(=O)O)c2)[nH]c2ccccc12)C(=O)O)(COCCC(=O)NC(Cc1c(-c2cc(C(=O)O)cc(C(=O)O)c2)[nH]c2ccccc12)C(=O)O)COCCC(=O)NC(Cc1c(-c2cc(C(=O)O)cc(C(=O)O)c2)[nH]c2ccccc12)C(=O)O)NC(Cc1c(-c2cc(C(=O)O)cc(C(=O)O)c2)[nH]c2ccccc12)C(=O)O (stereo unspecified)
Activity [2]: Active
EC50 (Enterovirus A71 [3]): 0.2 µM
Activity (Enterovirus A71 [4]): 100%
Activity (Enterovirus A71 [5]): 100%
Activity (Enterovirus A71 [6]): 100%
Activity (Enterovirus A71 [7]): 100%
Activity (RD [8]): Non-Toxic
EC50 (Enterovirus A71 [9]): 0.3 µM
EC50 [10]: 0.02 µM
EC50 (Enterovirus A71 [11]): 0.9 µM
inhibition [12]: Dose-dependent effect
IC50 [13]: 0.211 µM
Activity (Enterovirus A71 [14]): 100%
Activity [15]: Active
Activity [16]: Dose-dependent effect
Activity (HeLa): Active
Activity (RD [17]): Non-Toxic
CC50 at 120 h [18]: > 100 µM
EC50 (Enterovirus A71 [19]): 0.04 to 0.109 µM
EC90 (Enterovirus A71 [19]): 0.16 µM
